Measurements: ChEMBL document CHEMBL1155709, “Eleven novel diarylheptanoids and two unusual diarylheptanoid derivatives from the seeds of Alpinia blepharocalyx” (2001)

Columns and labels:
[1] = system: HT-1080; assay: Cytotoxicity against human HT1080 cells by MTT assay; assay type: functional; settings: read-out: ED50 (the source's name)
Method in brief: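 Human HT-1080 fibrosarcoma cells kept in Eagle's minimum essential medium with 10% fetal calf serum, 0.1% NaHCO3 and 2 mM glutamine. Viability with and without test agents was read by standard MTT assay, and ED50 was reported. 5-Fluorouracil and curcumin served as positive controls.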

[2] = Cytotoxicity against mouse 26-L5 cells by MTT assay; assay type: functional; settings: read-out: ED50 (the source's name)
Method in brief: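 Murine colon 26-L5 carcinoma cells grown in RPMI-1640 with 10% fetal calf serum, 0.1% NaHCO3 and 2 mM glutamine. MTT assay compared viability in the presence and absence of agents, giving ED50 values. Positive controls were 5-fluorouracil and curcumin.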

| SMILES | EC50 ([1]; Homo sapiens, HT-1080) [µM] | EC50 ([2]; Mus musculus) [µM] | EC50 [1] [µM] | EC50 [2] [µM] |
| --- | --- | --- | --- | --- |
| COc1cc2c(c3c1C(=O)CC(c1ccc(O)cc1)O3)[C@H](C[C@@H](O)CCc1ccc(O)cc1)C[C@H](c1ccc(O)cc1)O2 (mixture of isomers) | 10.1 | 42.1 |  |  |
| COc1cc2c(c3c1C(=O)CC(c1ccc(O)cc1)O3)[C@@H]1C[C@H](CCc3ccc(O)cc3)O[C@H](c3ccc(O)cc3)[C@H]1[C@H](c1ccc(O)cc1)O2 (mixture of isomers) [CALYXIN J] |  |  | 0.32 | 13.7 |
| COc1cc(O)c([C@@H]2C[C@H](CCc3ccc(O)cc3)O[C@H](c3ccc(O)cc3)C2)c2c1C(=O)CC(c1ccc(O)cc1)O2 (stereo in doubt; 3) [CALYXIN K] | 5.09 |  |  | 7.73 |
| COc1cc(O)c([C@@H]2C[C@H](CCc3ccc(O)cc3)O[C@H](c3ccc(O)cc3)C2)c2c1C(=O)CC(c1ccc(O)cc1)O2 (stereo in doubt; 4) [CALYXIN K] |  |  | 4.75 | 33 |
| COc1cc2c(c3c1C(=O)CC(c1ccc(O)cc1)O3)[C@@H]1C[C@H](CCc3ccc(O)cc3)O[C@H](c3ccc(O)cc3)[C@H]1[C@H](c1ccc(O)cc1)O2 (stereo in doubt; 7) [CALYXIN J] |  | 23.2 | 8.19 |  |
| COc1cc2c(c3c1C(=O)CC(c1ccc(O)cc1)O3)[C@@H]1C[C@H](CCc3ccc(O)cc3)O[C@@H]1O2 (stereo in doubt; 12) [NEOCALYXIN A] | 10.7 | > 100 |  |  |
| COc1cc2c(c3c1C(=O)CC(c1ccc(O)cc1)O3)[C@@H]1C[C@H](CCc3ccc(O)cc3)O[C@@H]1O2 (stereo in doubt; 13) [NEOCALYXIN A] |  |  | 20.2 | 78 |
| COc1cc(O)c([C@@H]2C[C@H](CCc3ccc(O)cc3)O[C@H](c3ccc(O)cc3)C2)c(O)c1C(=O)/C=C/c1ccc(O)cc1 [CALYXIN B] | 10.4 | 10.4 |  |  |
| COc1cc(O)c(C(/C=C/c2ccc(O)cc2)C[C@@H](O)CCc2ccc(O)cc2)c2c1C(=O)CC(c1ccc(O)cc1)O2 (some centres not stated) [CALYXIN E] | 21.7 | 98.1 |  |  |
| COc1cc(O)c([C@@H]2C[C@H](CCc3ccc(O)cc3)O[C@@H](c3ccc(O)cc3)C2)c2c1C(=O)CC(c1ccc(O)cc1)O2 (some centres not stated) [CALYXIN G] | 25.9 | 42.2 |  |  |
| COc1cc(O)c2c(c1C(=O)/C=C/c1ccc(O)cc1)O[C@@H](c1ccc(O)cc1)[C@@H]1[C@@H](c3ccc(O)cc3)O[C@@H](CCc3ccc(O)cc3)C[C@@H]21 [CALYXIN I] | 9.08 | 8.39 |  |  |
| COc1cc(O)c2c(c1C(=O)/C=C/c1ccc(O)cc1)O[C@@H](c1ccc(O)cc1)C[C@H]2C[C@@H](O)CCc1ccc(O)cc1 [CALYXIN L] | 44.3 | 28.2 |  |  |
| COc1cc(/C=C/C(=O)CC(=O)/C=C/c2ccc(O)c(OC)c2)ccc1O [CURCUMIN] | 23.4 | 23.2 |  |  |
| COc1cc(O)c([C@@H]2C[C@H](CCc3ccc(O)cc3)O[C@@H](c3ccc(O)cc3)C2)c(O)c1C(=O)/C=C/c1ccc(O)cc1 [EPICALYXIN F] | 1.71 | 0.89 |  |  |
| COc1cc(O)c2c(c1C(=O)/C=C/c1ccc(O)cc1)O[C@H](c1ccc(O)cc1)[C@@H]1[C@@H](c3ccc(O)cc3)O[C@@H](CCc3ccc(O)cc3)C[C@@H]21 [EPICALYXIN I] | 5.88 | 12.1 |  |  |
| O=c1[nH]cc(F)c(=O)[nH]1 [FLUOROURACIL] | 8 | 0.53 |  |  |
